This note sets out measurements from ChEMBL document CHEMBL3351593, “Potent nonimmunosuppressive cyclophilin inhibitors with improved pharmaceutical properties and decreased transporter inhibition” (J Med Chem, 2014).

Data set [1] has as its target ATP-binding cassette sub-family C member 2 (Homo sapiens, UniProt Q92887). The data set is described as follows: Inhibition of human MRP2 expressed in Sf9 cells inside out vesicles using CDCF substrate. In a few lines:
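Inside-out vesicles from baculovirus-infected Sf9 cells expressing hMRP2, with CDCF as probe. ATP-dependent uptake taken as uptake with ATP minus uptake with AMP. Remaining activity calculated as uptake with inhibitor divided by uptake without, and the inhibition value derived from that.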

The nature of data set [2]: AUC in dog blood at 1 mg/kg, po after 72 hrs. It counts as ADME, organism-based, Canis lupus familiaris. Further details: time < 72 hr, dose 1 mg/kg, route oral. Conditions: whole blood. Put shortly: (§1)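 Oral dosing as a solution in MEPC: rat 25 mg/kg, dog 1 mg/kg. Blood and plasma collected separately over 0−72 h and AUC computed for each matrix.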
The target in data set [3] is T1, Broad substrate specificity ATP-binding cassette transporter ABCG2 (Homo sapiens, UniProt Q9UNQ0).
T1 sequence (Q9UNQ0 whole entry): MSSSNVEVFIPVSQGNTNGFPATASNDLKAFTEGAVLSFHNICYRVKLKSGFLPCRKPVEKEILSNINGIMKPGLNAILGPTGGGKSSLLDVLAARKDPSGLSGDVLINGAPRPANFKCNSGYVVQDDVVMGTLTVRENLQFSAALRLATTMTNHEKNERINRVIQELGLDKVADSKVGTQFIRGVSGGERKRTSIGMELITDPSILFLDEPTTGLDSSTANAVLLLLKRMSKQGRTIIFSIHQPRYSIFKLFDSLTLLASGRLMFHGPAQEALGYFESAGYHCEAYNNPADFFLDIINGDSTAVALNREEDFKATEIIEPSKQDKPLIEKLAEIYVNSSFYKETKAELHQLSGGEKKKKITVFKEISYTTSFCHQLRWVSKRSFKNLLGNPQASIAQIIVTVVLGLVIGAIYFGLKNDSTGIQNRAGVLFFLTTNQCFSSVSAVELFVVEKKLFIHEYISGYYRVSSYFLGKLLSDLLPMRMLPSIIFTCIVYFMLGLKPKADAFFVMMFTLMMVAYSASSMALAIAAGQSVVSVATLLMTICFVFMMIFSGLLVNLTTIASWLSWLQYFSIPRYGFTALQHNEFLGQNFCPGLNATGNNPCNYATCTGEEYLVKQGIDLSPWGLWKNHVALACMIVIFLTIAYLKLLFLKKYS
The data set is described as follows: Inhibition of BCRP (unknown origin) expressed in T8 cells using Bodipy FL-prazosin substrate. Type of data set: ADME, cell-based. In a few lines:
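BCRP activity in T8 cells, measured with Bodipy FL-prazosin as substrate; IC50 reported.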

The target of data set [4] is Peptidyl-prolyl cis-trans isomerase F, mitochondrial (Homo sapiens, UniProt P30405). The data set is described as follows: Binding affinity to human cyclophilin F by surface plasmon resonance method. Put shortly: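 Surface plasmon resonance with biotinylated cyclophilin protein, single-cycle kinetics. Running buffer 10 mM HEPES pH 7.4, 150 mM NaCl, 0.05% P20, 3% DMSO, with inhibitor present. Compound injected at several concentrations, 1 min contact each at 50 μL/min, then 10 min final dissociation. kon, koff and KD obtained from a 1:1 binding model fit.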

For data set [5], the target named is T2, Solute carrier organic anion transporter family member 1B1 (Homo sapiens, UniProt Q9Y6L6).
T2 sequence (Q9Y6L6 whole entry): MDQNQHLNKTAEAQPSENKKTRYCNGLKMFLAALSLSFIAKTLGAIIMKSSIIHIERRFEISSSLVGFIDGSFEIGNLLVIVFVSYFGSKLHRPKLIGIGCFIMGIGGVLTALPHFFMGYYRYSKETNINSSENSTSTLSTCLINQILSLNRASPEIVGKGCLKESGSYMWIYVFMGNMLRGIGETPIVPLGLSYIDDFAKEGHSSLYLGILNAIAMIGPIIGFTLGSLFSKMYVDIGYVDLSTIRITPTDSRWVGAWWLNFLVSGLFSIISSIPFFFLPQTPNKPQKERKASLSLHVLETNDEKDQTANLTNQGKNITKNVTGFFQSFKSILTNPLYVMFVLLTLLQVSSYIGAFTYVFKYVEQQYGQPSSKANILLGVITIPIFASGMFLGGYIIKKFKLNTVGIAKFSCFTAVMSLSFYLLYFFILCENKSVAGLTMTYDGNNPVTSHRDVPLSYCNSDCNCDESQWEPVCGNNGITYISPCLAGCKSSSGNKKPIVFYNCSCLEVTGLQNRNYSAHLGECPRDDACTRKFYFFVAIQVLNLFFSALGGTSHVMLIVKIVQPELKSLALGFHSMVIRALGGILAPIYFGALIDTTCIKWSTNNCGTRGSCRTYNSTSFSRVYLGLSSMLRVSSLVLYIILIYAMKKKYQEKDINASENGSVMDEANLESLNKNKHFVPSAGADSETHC
The data set is described as follows: Inhibition of OATP1B1 (unknown origin) expressed in CHO cells using 8-fluorescein-cAMP substrate by fluorescent photometry. Type of data set: ADME, cell-based. Put shortly:
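CHO-OATP1B1 cells and vector control cells cultured 2 days, then washed and equilibrated 15 min in HBSS + 10 mM HEPES. Exposed 10 min to 2.5 μM 8-fluorescein-cAMP with inhibitor at 0−30 μM (up to 1% DMSO). Cells washed and lysed, uptake measured by fluorescence, and IC50 taken from the concentration-response curve.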

For a further data set, the system named is PBMC. The data set is described as follows: Cytotoxicity against PHA-stimulated human PBMC by 5-bromo-2'-deoxyuridine incorporation assay. Type of data set: cell-based. Put shortly: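 Fresh PBMCs from two human donors in X-VIVO 15 medium, stimulated with PHA. Seven concentrations taken from a half-log series. Incubated 60 h at 37 °C, 5% CO2, with BrdU added for the final 12 h. Incorporation read by anti-BrdU ELISA at 450 nm. Percent inhibition against PHA-stimulated untreated cells after background subtraction, four-parameter fit giving IC50.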

Data set [6] can be described thus: AUC in dog plasma at 1 mg/kg, po after 72 hrs. It counts as ADME, organism-based, Canis lupus familiaris. Further details: time < 72 hr, dose 1 mg/kg, route oral. Put shortly:
as §1

A further data set concerns the target T3, Cytochrome P450 2C8 (Homo sapiens, UniProt P10632).
T3 sequence (P10632 whole entry): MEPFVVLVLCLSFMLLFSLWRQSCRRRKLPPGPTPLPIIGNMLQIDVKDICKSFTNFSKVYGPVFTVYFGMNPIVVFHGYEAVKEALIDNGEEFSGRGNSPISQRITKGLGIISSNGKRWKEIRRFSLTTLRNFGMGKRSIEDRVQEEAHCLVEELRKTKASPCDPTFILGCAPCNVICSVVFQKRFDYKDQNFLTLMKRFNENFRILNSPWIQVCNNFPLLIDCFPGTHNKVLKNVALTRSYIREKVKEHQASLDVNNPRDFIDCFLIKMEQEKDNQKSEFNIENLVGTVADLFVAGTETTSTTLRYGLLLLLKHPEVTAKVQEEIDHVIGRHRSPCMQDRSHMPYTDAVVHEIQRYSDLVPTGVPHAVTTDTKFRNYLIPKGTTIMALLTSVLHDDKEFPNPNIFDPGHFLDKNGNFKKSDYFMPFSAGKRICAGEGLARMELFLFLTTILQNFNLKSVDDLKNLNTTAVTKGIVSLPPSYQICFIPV
The data set can be described thus: Inhibition of CYP2C8 (unknown origin). It counts as ADME.

Another data set has as its target Cytochrome P450 2D6 (Homo sapiens, UniProt P10635). The data set is described as follows: Inhibition of CYP2D6 (unknown origin). Type of data set: ADME.
The target of a further data set is Cytochrome P450 3A4 (Homo sapiens, UniProt P08684). The data set is described as follows: Inhibition of CYP3A4 (unknown origin). It counts as ADME.
In the next data set the target is Cytochrome P450 2C19 (Homo sapiens, UniProt P33261). The data set is described as follows: Inhibition of […] (unknown origin). It counts as ADME.

The structures appear in SMILES notation.

Sequence of Peptidyl-prolyl cis-trans isomerase F, mitochondrial (P30405 whole entry): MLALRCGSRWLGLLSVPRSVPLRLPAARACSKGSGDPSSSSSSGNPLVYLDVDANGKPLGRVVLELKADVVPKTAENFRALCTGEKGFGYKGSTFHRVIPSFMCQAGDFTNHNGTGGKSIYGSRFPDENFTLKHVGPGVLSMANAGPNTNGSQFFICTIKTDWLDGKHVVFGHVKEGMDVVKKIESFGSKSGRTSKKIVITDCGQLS
Sequence of ATP-binding cassette sub-family C member 2 (Q92887 whole entry): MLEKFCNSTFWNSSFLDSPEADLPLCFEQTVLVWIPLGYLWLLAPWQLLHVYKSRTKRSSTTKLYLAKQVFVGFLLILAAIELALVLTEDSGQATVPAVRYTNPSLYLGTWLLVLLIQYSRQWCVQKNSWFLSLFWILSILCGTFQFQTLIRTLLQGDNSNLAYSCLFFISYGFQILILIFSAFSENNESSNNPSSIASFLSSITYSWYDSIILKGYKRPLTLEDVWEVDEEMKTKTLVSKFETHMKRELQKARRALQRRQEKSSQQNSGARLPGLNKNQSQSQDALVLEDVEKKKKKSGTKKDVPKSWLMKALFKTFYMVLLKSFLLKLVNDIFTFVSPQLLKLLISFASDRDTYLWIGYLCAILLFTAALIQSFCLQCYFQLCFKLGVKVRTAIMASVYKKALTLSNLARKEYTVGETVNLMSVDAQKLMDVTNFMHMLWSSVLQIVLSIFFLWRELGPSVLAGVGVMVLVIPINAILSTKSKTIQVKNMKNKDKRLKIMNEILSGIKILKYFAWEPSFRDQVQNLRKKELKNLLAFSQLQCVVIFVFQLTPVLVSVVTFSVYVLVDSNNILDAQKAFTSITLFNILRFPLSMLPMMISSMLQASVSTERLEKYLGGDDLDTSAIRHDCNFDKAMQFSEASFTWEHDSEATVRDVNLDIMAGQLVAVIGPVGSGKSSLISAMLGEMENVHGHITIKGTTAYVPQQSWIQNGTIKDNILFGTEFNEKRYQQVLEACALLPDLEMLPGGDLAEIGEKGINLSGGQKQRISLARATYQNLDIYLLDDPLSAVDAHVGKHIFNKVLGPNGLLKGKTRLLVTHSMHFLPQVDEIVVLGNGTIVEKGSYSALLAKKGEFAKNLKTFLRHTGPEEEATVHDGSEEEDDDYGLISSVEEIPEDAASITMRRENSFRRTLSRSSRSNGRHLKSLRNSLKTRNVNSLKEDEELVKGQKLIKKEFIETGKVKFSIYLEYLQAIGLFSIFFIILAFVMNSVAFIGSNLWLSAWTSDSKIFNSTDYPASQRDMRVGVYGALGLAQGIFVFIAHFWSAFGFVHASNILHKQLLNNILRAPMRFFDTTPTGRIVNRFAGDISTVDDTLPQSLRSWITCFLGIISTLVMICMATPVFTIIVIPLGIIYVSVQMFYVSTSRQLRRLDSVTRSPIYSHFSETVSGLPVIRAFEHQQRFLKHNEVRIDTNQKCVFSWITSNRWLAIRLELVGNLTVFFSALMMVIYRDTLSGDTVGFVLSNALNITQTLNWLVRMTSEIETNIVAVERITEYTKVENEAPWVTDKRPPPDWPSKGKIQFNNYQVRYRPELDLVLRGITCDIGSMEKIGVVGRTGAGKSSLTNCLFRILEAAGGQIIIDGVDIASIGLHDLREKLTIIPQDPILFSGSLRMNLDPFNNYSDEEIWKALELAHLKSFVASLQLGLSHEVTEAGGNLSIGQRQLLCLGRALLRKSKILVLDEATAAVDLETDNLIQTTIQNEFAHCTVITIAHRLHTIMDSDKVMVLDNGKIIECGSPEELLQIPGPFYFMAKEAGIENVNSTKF
Sequence of Cytochrome P450 3A4 (P08684 whole entry): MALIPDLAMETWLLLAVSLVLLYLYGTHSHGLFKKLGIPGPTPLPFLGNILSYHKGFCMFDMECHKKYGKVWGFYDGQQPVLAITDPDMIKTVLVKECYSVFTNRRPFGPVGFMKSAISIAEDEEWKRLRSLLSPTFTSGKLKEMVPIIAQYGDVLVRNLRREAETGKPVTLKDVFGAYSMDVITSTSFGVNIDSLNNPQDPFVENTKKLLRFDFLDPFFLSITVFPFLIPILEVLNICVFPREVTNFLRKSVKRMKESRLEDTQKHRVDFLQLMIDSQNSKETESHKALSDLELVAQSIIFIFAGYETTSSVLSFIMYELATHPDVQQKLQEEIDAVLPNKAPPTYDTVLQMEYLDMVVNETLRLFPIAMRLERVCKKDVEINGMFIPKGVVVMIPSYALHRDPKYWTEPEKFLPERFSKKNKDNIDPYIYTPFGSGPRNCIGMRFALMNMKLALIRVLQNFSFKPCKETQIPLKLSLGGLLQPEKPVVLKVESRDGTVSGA
Sequence of Cytochrome P450 2C19 (P33261 whole entry): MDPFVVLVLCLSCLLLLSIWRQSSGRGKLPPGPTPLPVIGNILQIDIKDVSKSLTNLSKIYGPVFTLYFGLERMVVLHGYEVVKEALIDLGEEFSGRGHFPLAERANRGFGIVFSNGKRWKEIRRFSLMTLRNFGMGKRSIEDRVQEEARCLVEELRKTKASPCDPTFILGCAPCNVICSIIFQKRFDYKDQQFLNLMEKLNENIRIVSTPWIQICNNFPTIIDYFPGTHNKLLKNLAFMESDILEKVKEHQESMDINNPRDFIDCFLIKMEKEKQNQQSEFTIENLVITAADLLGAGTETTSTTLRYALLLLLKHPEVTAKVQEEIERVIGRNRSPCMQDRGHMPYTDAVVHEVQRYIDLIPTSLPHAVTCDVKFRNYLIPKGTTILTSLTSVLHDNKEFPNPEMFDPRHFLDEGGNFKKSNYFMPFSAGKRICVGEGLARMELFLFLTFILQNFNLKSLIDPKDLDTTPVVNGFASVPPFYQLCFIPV
Sequence of Cytochrome P450 2D6 (P10635 whole entry): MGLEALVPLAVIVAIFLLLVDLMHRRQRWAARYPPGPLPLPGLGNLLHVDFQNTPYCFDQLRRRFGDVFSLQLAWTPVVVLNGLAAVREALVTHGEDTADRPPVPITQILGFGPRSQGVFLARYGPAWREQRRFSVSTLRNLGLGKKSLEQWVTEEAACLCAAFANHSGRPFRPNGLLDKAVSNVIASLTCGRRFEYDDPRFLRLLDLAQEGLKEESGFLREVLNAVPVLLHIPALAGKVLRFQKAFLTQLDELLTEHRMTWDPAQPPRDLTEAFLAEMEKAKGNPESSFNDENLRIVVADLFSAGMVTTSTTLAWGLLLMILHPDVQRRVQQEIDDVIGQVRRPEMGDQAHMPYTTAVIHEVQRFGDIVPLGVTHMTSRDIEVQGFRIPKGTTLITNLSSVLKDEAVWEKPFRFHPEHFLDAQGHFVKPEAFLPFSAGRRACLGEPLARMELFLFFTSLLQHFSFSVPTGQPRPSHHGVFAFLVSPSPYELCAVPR

The compound `C/C=C/C[C@@H](C)[C@@H](O)[C@H]1C(=O)N[C@@H](CC)C(=O)N(C)[C@H](C)C(=O)N(CC)[C@@H](C(C)C)C(=O)N[C@@H](C(C)C)C(=O)N(C)[C@@H](CC(C)C)C(=O)N[C@@H](C)C(=O)N[C@H](C)C(=O)N(C)[C@@H](CC(C)C)C(=O)N(C)[C@@H](CC(C)C)C(=O)N(C)[C@@H](C(C)C)C(=O)N1C` [ALISPORIVIR] returned an inhibitory constant (Ki) in data set [1] of 18 µM. The AUC at 72 h is 2190 nM·h in [2] and 400 nM·h in [6]. Also, the concentration for half-maximal inhibition (IC50) in data set [3] was 2.5 µM; in data set [5], 0.8 µM; in the data set with PBMC, 0.5 µM. In [4], this compound returned a Kd of 0.001 µM.
On to `C/C=C/C[C@@H](C)[C@@H](O)[C@H]1C(=O)N[C@@H](CC)C(=O)N(C)[C@H](C)C(=O)N(C)[C@@H]([C@@H](C)CN2CCN(CCOC)CC2)C(=O)N[C@@H](C(C)C)C(=O)N(C)[C@@H](CC(C)C)C(=O)N[C@@H](C)C(=O)N[C@H](C)C(=O)N(C)[C@@H](CC(C)C)C(=O)N(C)[C@@H](CC(C)C)C(=O)N(C)[C@@H](C(C)C)C(=O)N1C`, for which the Ki in data set [1] is 140 µM. The IC50 at Cytochrome P450 2C8 is over 40 µM; against Cytochrome P450 2D6 it was over 40 µM; against Cytochrome P450 3A4 it was over 40 µM; at Cytochrome P450 2C19 it was over 40 µM; in [3], over 25 µM; in [5], 6.1 µM. The IC50 in the data set with PBMC is 13.2 µM. Moreover, the results for the AUC at 72 h in [2] and in [6] were 22100 nM·h and 900 nM·h, respectively. Further, in [4], the Kd is 0.0009 µM.
